The text below walks through data of PMC4324449 (ACS Chemical Biology, 2014).

Data set [1] is described as follows: Self-association by concentration-dependent UV–vis absorption. It is filed as physicochemical. The note with it: for self-association by UV–vis, in words: concentration-dependent λmax, Tris buffer pH 7.4. A digest of the protocol: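 Absorption spectra recorded over a foldamer dilution series in 10 or 1 mm cuvettes. λmax plotted against concentration and fitted to a monomer-hexamer equilibrium, with monomer and hexamer λmax as fitted variables. Salt series run in 0.05 M Tris, pH 7.4, at varying NaCl, with all salt conditions fitted globally.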

Data set [2] can be described thus: Self-association by ITC heats of dilution. The class given is physicochemical. The note with it: dilution in TBS, 25 °C. The procedure, abridged:
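Heats of dilution at 25 °C. Foldamer at 1 mM in TBS (0.050 M Tris, 0.150 M NaCl, pH 7.4) injected serially into TBS in the calorimetric cell. Heat per injection taken from the integrated peak area, normalized over accumulated additions and plotted against final foldamer concentration. Fitted to a monomer-dimer-hexamer or monomer-hexamer model, depending on the foldamer.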

Some results are limits rather than exact numbers.

With (D-Cit-Sal)4-CONH2 [Compound 7], the “self-association by UV–vis, in words” value in data set [1] is “did not appear to show significant dissociation”.

Take (Lys-Sal)3-CONH2 [Compound 8]: the “pK(hex-mon) UV–vis” value in data set [1] (concentration dependence of λmax in TBS pH 7.4, monomer-hexamer fit, K in M5) is recorded as below 15. Moreover, the “self-association by UV–vis, in words” value in data set [1] is “did not show any spectral changes at concentrations as high as 500 μM”.

Regarding (Lys-Sal)4-COOH [Compound 2], the “self-association by UV–vis, in words” value in data set [1] was “did not appear to associate at all over this concentration range”. Also, in data set [2], the “self-assembly by ITC, in words” value was “very weak to no self-assembly”.
